Laboratory results: ChEMBL document CHEMBL3351896, “Small Molecule that Reverses Dexamethasone Resistance in T-cell Acute Lymphoblastic Leukemia (T-ALL)” (ACS Med Chem Lett, 2014)
Activity calls are given as the source filed them. The rule behind the calls is not given here.

Assays:
CUTLL1 [1] = assay: Induction of PARP1 cleavage in human CUTLL1 cells at 25 uM after 24 hrs by western blotting method; assay type: functional, cell-based
Procedure, shortened: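 CUTLL1 cells exposed 24 h to compound (25 μM) alone, with 1 μM dexamethasone, or with dexamethasone plus 1 μM RU486. Apoptosis read as cleaved PARP by Western blot, quantified as fold change.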

CUTLL1 [2] = assay: Growth inhibition of human CUTLL1 cells at 50 uM in presence of erastin after 48 hrs by alamar blue assay; assay type: functional, cell-based
CUTLL1 [3] = assay: Growth inhibition of human CUTLL1 cells at 50 uM in presence of MG262 after 48 hrs by alamar blue assay; assay type: functional, cell-based
[4] = biological target: T1, Gamma-secretase (Homo sapiens) (UniProt Q96BI3+Q9NZ42+Q8WW43+P49768+Q92542+P49810); assay: Inhibition of gamma secretase in human CUTLL1 cells assessed as effect on NOTCH cleavage level at 25 uM after 24 hrs by Western blotting; assay type: cell-based
Procedure, shortened: (§1)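 Western blot of intracellular NOTCH (ICN) in CUTLL1 cells after 24 h exposure to compound alone or with 1 μM dexamethasone. The γ-secretase inhibitor Compound E (100 nM) plus dexamethasone was the reference treatment.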

[5] = biological target: T1, Gamma-secretase (Homo sapiens); assay: Inhibition of gamma secretase in human CUTLL1 cells assessed as effect on NOTCH cleavage level at 25 uM in presence of 1 uM dexamethasone after 24 hrs by Western blotting; assay type: cell-based; procedure, shortened: as §1
CUTLL1 [6] = assay: Increase in GR expression in human CUTLL1 cells at 25 to 50 uM in presence of 1 uM dexamethasone and 1 uM […] and glucocorticoid receptor antagonist RU486 after 24 hrs by RT-qPCR method; assay type: functional, cell-based
Procedure, shortened: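 CUTLL1 cells exposed to compound (25 or 50 μM) alone, with 1 μM dexamethasone, or with dexamethasone plus 1 μM RU486, for 6 or 24 h. GR measured as protein by Western blot and as transcript by RT-qPCR.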

CUTLL1 [7] = assay: Effect on LILRB3 gene expression in human CUTLL1 cells in presence of 1 uM dexamethasone at 30 uM after 24 hrs by microarray method; assay type: functional, cell-based
Procedure, shortened: (§2)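 CUTLL1 T-ALL cells exposed 24 h to vehicle (DMSO), dexamethasone alone (1 μM), test agent alone (30 μM), or dexamethasone (1 μM) plus test agent (30 μM), in triplicate. Expression profiled by microarray. Leading-edge genes from GSEA were compared between the dexamethasone-plus-agent and dexamethasone-alone groups, using glucocorticoid-regulated gene sets from ALL patients on glucocorticoid therapy.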

CUTLL1 [8] = assay: Effect on SMAP2 gene expression in human CUTLL1 cells in presence of 1 uM dexamethasone at 30 uM after 24 hrs by microarray method; assay type: functional, cell-based
Procedure, shortened: (§3)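 Human CUTLL1 T-ALL cells exposed for 24 h to vehicle (DMSO), dexamethasone alone (1 μM), test compound alone (30 μM), or dexamethasone 1 μM plus compound 30 μM, each in triplicate. Expression profiled by microarray. Glucocorticoid-regulated gene sets from ALL patients on glucocorticoid therapy scored by GSEA. Leading-edge genes compared between the combination and dexamethasone alone.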

CUTLL1 [9] = assay: Effect on DDIT4 gene expression in human CUTLL1 cells in presence of 1 uM dexamethasone at 30 uM after 24 hrs by microarray method; assay type: functional, cell-based; procedure, shortened: as §2
CUTLL1 [10] = assay: Effect on APITD1 gene expression in human CUTLL1 cells in presence of 1 uM dexamethasone at 30 uM after 24 hrs by microarray method; assay type: functional, cell-based; procedure, shortened: as §2
CUTLL1 [11] = assay: Effect on TWISTNB gene expression in human CUTLL1 cells in presence of 1 uM dexamethasone at 30 uM after 24 hrs by microarray method; assay type: functional, cell-based; procedure, shortened: as §3
CUTLL1 [12] = assay: Effect on RAD51AP1 gene expression in human CUTLL1 cells in presence of 1 uM dexamethasone at 30 uM after 24 hrs by microarray method; assay type: functional, cell-based; procedure, shortened: as §3
CUTLL1 [13] = assay: Effect on TIPIN gene expression in human CUTLL1 cells in presence of 1 uM dexamethasone at 30 uM after 24 hrs by microarray method; assay type: functional, cell-based; procedure, shortened: as §3
CUTLL1 [14] = assay: Effect on BYSL gene expression in human CUTLL1 cells in presence of 1 uM dexamethasone at 30 uM after 24 hrs by microarray method; assay type: functional, cell-based; procedure, shortened: as §2
CUTLL1 [15] = assay: Effect on MCM4 gene expression in human CUTLL1 cells in presence of 1 uM dexamethasone at 30 uM after 24 hrs by microarray method; assay type: functional, cell-based; procedure, shortened: as §2
CUTLL1 [16] = assay: Effect on TK1 gene expression in human CUTLL1 cells in presence of 1 uM dexamethasone at 30 uM after 24 hrs by microarray method; assay type: functional, cell-based; procedure, shortened: as §3
CUTLL1 [17] = assay: Effect on TSC22D3 gene expression in human CUTLL1 cells in absence of 1 uM dexamethasone at 30 uM after 24 hrs by microarray method; assay type: functional, cell-based; procedure, shortened: as §3
CUTLL1 [18] = assay: Effect on LILRB3 gene expression in human CUTLL1 cells in absence of 1 uM dexamethasone at 30 uM after 24 hrs by microarray method; assay type: functional, cell-based; procedure, shortened: as §2
CUTLL1 [19] = assay: Effect on PFAS gene expression in human CUTLL1 cells in absence of 1 uM dexamethasone at 30 uM after 24 hrs by microarray method; assay type: functional, cell-based; procedure, shortened: as §3
CUTLL1 [20] = assay: Effect on TWISTNB gene expression in human CUTLL1 cells in absence of 1 uM dexamethasone at 30 uM after 24 hrs by microarray method; assay type: functional, cell-based; procedure, shortened: as §3
CUTLL1 [21] = assay: Effect on POLE2 gene expression in human CUTLL1 cells in absence of 1 uM dexamethasone at 30 uM after 24 hrs by microarray method; assay type: functional, cell-based; procedure, shortened: as §3
CUTLL1 [22] = assay: Effect on DSCC1 gene expression in human CUTLL1 cells in absence of 1 uM dexamethasone at 30 uM after 24 hrs by microarray method; assay type: functional, cell-based; procedure, shortened: as §2
CUTLL1 [23] = assay: Effect on BCCIP gene expression in human CUTLL1 cells in absence of 1 uM dexamethasone at 30 uM after 24 hrs by microarray method; assay type: functional, cell-based; procedure, shortened: as §2
CUTLL1 [24] = assay: Effect on HELLS gene expression in human CUTLL1 cells in absence of 1 uM dexamethasone at 30 uM after 24 hrs by microarray method; assay type: functional, cell-based; procedure, shortened: as §2
CUTLL1 [25] = assay: Effect on NXT1 gene expression in human CUTLL1 cells in absence of 1 uM dexamethasone at 30 uM after 24 hrs by microarray method; assay type: functional, cell-based; procedure, shortened: as §2
CUTLL1 [26] = assay: Effect on RANBP1 gene expression in human CUTLL1 cells in absence of 1 uM dexamethasone at 30 uM after 24 hrs by microarray method; assay type: functional, cell-based; procedure, shortened: as §3
CUTLL1 [27] = assay: Effect on E2F7 gene expression in human CUTLL1 cells in absence of 1 uM dexamethasone at 30 uM after 24 hrs by microarray method; assay type: functional, cell-based; procedure, shortened: as §2
CUTLL1 [28] = assay: Effect on RRM1 gene expression in human CUTLL1 cells in absence of 1 uM dexamethasone at 30 uM after 24 hrs by microarray method; assay type: functional, cell-based; procedure, shortened: as §3
CUTLL1 [29] = assay: Effect on GINS2 gene expression in human CUTLL1 cells in absence of 1 uM dexamethasone at 30 uM after 24 hrs by microarray method; assay type: functional, cell-based; procedure, shortened: as §2
CUTLL1 [30] = assay: Effect on NME1 gene expression in human CUTLL1 cells in absence of 1 uM dexamethasone at 30 uM after 24 hrs by microarray method; assay type: functional, cell-based; procedure, shortened: as §2
CUTLL1 [31] = assay: Effect on MCM4 gene expression in human CUTLL1 cells in absence of 1 uM dexamethasone at 30 uM after 24 hrs by microarray method; assay type: functional, cell-based; procedure, shortened: as §2
CUTLL1 [32] = assay: Effect on CDC45 gene expression in human CUTLL1 cells in absence of 1 uM dexamethasone at 30 uM after 24 hrs by microarray method; assay type: functional, cell-based; procedure, shortened: as §2

In the case of Nc1ncc(-c2ccncc2)c(C2CC2)n1, the Activity (CUTLL1 [1]) is reported as “inactive”, the “growth inhibition (GI)” value (CUTLL1 [2]) is reported as “inactive” and the “growth inhibition (GI)” value (CUTLL1 [3]) is reported as “inactive”. The inhibition [4] was “inactive”, the inhibition [5] was “inactive” and the Activity (CUTLL1 [6]) was “inactive”. The Activity (CUTLL1 [7]) was “Active”, the Activity (CUTLL1 [8]) was “Active” and the Activity (CUTLL1 [9]) was “Active”. The Activity (CUTLL1 [10]) was “Active”, the Activity (CUTLL1 [11]) was “Active” and the Activity (CUTLL1 [12]) was “Active”. For the same molecule, the Activity (CUTLL1 [13]) was “Active”, the Activity (CUTLL1 [14]) was “Active” and the Activity (CUTLL1 [15]) was “Active”. The Activity (CUTLL1 [16]) was “Active”, the Activity (CUTLL1 [17]) was “inactive” and the Activity (CUTLL1 [18]) was “inactive”. The Activity (CUTLL1 [19]) was “inactive”, the Activity (CUTLL1 [20]) was “inactive” and the Activity (CUTLL1 [21]) was “inactive”. The Activity (CUTLL1 [22]) was “inactive”, the Activity (CUTLL1 [23]) was “inactive” and the Activity (CUTLL1 [24]) was “inactive”. For the same molecule, the Activity (CUTLL1 [25]) was “inactive”, the Activity (CUTLL1 [26]) was “inactive” and the Activity (CUTLL1 [27]) was “inactive”. For the same molecule, the Activity (CUTLL1 [28]) was “inactive”, the Activity (CUTLL1 [29]) was “inactive” and the Activity (CUTLL1 [30]) was “inactive”. The Activity (CUTLL1 [31]) was “inactive” and the Activity (CUTLL1 [32]) was “inactive”.
